Measured values: ChEMBL document CHEMBL1821614, “Synthesis and biological evaluation of novel Mannich bases of 2-arylimidazo[2,1-b]benzothiazoles as potential anti-cancer agents” (Eur J Med Chem, 2011)
Activity calls are given as the source filed them. The calls are words filed in the database; no cut-off is given here.

What was measured:
HepG2 [1] = test: Cytotoxicity against human HepG2 cells at 4 uM after 24 hrs by MTT assay; format: functional, cell-based
Outline: (§1)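 Cells were grown in DMEM with 10% FCS, penicillin and streptomycin at 37 °C under 5% CO2. They were seeded at 10,000 cells/well, left overnight, then treated 24 h. Medium was replaced with fresh medium, MTT was added and plates were held 2 h at 37 °C. Absorbance was read at 570 nm. Single-point runs used 4 µM. Data come from three independent experiments as mean ± S.D.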

MCF7 [2] = test: Selectivity ratio of IC50 for human HEK cells to IC50 for human MCF7 cells
Outline: (§2)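 Selectivity index was calculated as the MTT IC50 in normal HEK cells divided by the IC50 in the given cancer line.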

HeLa [3] = test: Cytotoxicity against human HeLa cells after 24 hrs by MTT assay; format: functional, cell-based; outline: as §1
MCF7 [4] = test: Cytotoxicity against human MCF7 cells at 4 uM after 24 hrs by MTT assay; format: functional, cell-based; outline: as §1
[5] = Cytotoxicity against human HEK cells after 24 hrs by MTT assay; format: cell-based; conditions: HEK293, 24 h
HepG2 [6] = test: Cytotoxicity against human HepG2 cells after 24 hrs by MTT assay; format: functional, cell-based; conditions: HepG2, 24 h; outline: as §1
HepG2 [7] = test: Induction of cell cycle arrest in human HepG2 assessed as accumulation at S-phase at 4 uM after 24 hrs by propidium iodide staining based FACS analysis; format: functional
Outline: (§3)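 HepG2 cells were seeded at 5 × 10^5 per 60 mm dish and grown 24 h. Compound was added at 4 µM for a further 24 h. Cells were harvested with trypsin-EDTA, fixed in ice-cold 70% ethanol 30 min at 4 °C and treated with RNase A 30 min at 37 °C. They were stained with propidium iodide/citrate/Triton X-100 solution and phase distribution was read by flow cytometry.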

HepG2 [8] = test: Induction of cell cycle arrest in human HepG2 assessed as accumulation at G2/M-phase at 4 uM after 24 hrs by propidium iodide staining based FACS analysis; format: functional; outline: as §3
HeLa [9] = test: Selectivity ratio of IC50 for human HEK cells to IC50 for human HeLa cells; outline: as §2
HeLa [10] = test: Cytotoxicity against human HeLa cells at 4 uM after 24 hrs by MTT assay; format: functional, cell-based; outline: as §1
MCF7 [11] = test: Cytotoxicity against human MCF7 cells after 24 hrs by MTT assay; format: functional, cell-based; conditions: MCF7, 24 h; outline: as §1
HepG2 [12] = test: Selectivity ratio of IC50 for human HEK cells to IC50 for human HepG2 cells; outline: as §2
HepG2 [13] = test: Induction of cell cycle arrest in human HepG2 assessed as accumulation at G0/G1-phase at 4 uM after 24 hrs by propidium iodide staining based FACS analysis; format: functional; outline: as §3
HepG2 [14] = test: Down regulation of p38 MPAK protein in human HepG2 cells at 4 uM after 24 hrs by Western blot analysis; format: functional, cell-based
Outline: (§4)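 HepG2 cells exposed 24 h to compounds at 4 µM, with an untreated control and a YM-201627 reference. Lysates were resolved at 50 µg protein per lane on 12% SDS-PAGE and transferred to PVDF. Membranes were blocked 2 h at RT in TBST with 5% blocking powder, probed with primary antibody at 4 °C overnight and then HRP secondary (1:2000) 1 h at RT. Detection by chemiluminescence, with β-actin as loading control.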

HepG2 [15] = test: Induction of apoptosis in human HepG2 cells assessed as caspase3 activation at 4 uM by fluorimetric analysis relative to control; format: functional
Outline: (§5)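 HepG2 cells were treated with compound at 4 µM, with an untreated control. Lysates were mixed with 2× reaction buffer containing DTT, caspase-3 substrate was added and the mix was incubated 1 h at 37 °C. Fluorescence was read at ex 400/em 505 nm and expressed as activity relative to the untreated control.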

HepG2 [16] = test: Down regulation of […] protein in human HepG2 cells at 4 uM after 24 hrs by Western blot analysis; format: functional, cell-based; outline: as §4
HepG2 [17] = test: Induction of cell cycle arrest at G2/M phase in human HepG2 cells assessed as down regulation of cyclin B1 at 4 uM after 24 hrs by Western blot analysis
HepG2 [18] = test: Down regulation of phosphorylated JNK protein in human HepG2 cells at 4 uM after 24 hrs by Western blot analysis; format: functional, cell-based; outline: as §4
HepG2 [19] = test: Down regulation of c-jun protein in human HepG2 cells at 4 uM after 24 hrs by Western blot analysis; format: functional, cell-based; outline: as §4
HepG2 [20] = test: Down regulation of PKCalpha protein in human HepG2 cells at 4 uM after 24 hrs by Western blot analysis; format: functional, cell-based; outline: as §4
HepG2 [21] = test: Induction of apoptosis in human HepG2 cells assessed as caspase3 activation at 4 uM by fluorimetric analysis; format: functional, cell-based; outline: as §5
HepG2 [22] = test: Upregulation of Chk2 protein in human HepG2 cells at 4 uM after 24 hrs by Western blot analysis; format: functional, cell-based; outline: as §4
HepG2 [23] = test: Antiproliferative activity against human HepG2 cells assessed as down regulation of NF-kappaB protein at 4 uM after 24 hrs by Western blot analysis; format: functional, cell-based; outline: as §4

Row | Structure (SMILES) | Activity (HepG2 [1]) | Ratio IC50 (MCF7 [2]) | IC50 (HeLa [3]) | Activity (MCF7 [4]) | IC50 [5] | IC50 (HepG2 [6]) | Activity (HepG2 [7]) | Activity (HepG2 [8]) | Ratio IC50 (HeLa [9]) | Activity (HeLa [10]) | IC50 (MCF7 [11]) | Ratio IC50 (HepG2 [12]) | Activity (HepG2 [13]) | other results
1 | c1ccc(-c2nc3sc4ccccc4n3c2CN2CCCC2)cc1 | Active | 4.78 | 4.65 µM | Active | 18.5 µM | 3.01 µM | 10.52% | 29.27% | 3.98 | Active | 3.87 µM | 6.15 | 60.2% | –
2 | Clc1ccc(-c2nc3sc4ccccc4n3c2CN2CCCC2)cc1 | Active | 5.2 | 4.33 µM | Active | 21.2 µM | 3.46 µM | 4.58% | 13.66% | 4.89 | Active | 4.07 µM | 6.12 | 81.75% | –
3 | Cc1ccc2c(c1)sc1nc(-c3ccccc3)c(CN3CCCC3)n12 | Active | 4.6 | 8.09 µM | Active | 17.5 µM | 3.6 µM | 7.13% | 18.95% | 2.163 | Active | 3.8 µM | 4.86 | 73.97% | –
4 | Cc1ccc2c(c1)sc1nc(-c3ccccc3)c(CN3CCOCC3)n12 | Active | 5 | 7.59 µM | Active | 19 µM | 3.29 µM | 8.2% | 20.9% | 2.5 | Active | 3.8 µM | 5.78 | 70.89% | –
5 | CCOc1ccc2c(c1)sc1nc(-c3ccccc3)c(CN3CCN(c4ccccn4)CC3)n12 | Active | 3.59 | 4.36 µM | Active | 16 µM | 2.84 µM | 13.42% | 31.33% | 3.67 | Active | 4.45 µM | 5.63 | 55.24% | Activity (HepG2 [14]): Active; fold change (FC) (HepG2 [15]): 2; Activity (HepG2 [16]): Active; Activity (HepG2 [17]): Active; Activity (HepG2 [18]): Active; Activity (HepG2 [19]): Active; Activity (HepG2 [20]): Active; Activity (HepG2 [21]): Active; Activity (HepG2 [22]): Active; Activity (HepG2 [23]): Active
6 | CCN(CC)CCOc1cccc(-c2cn3c(n2)sc2ccccc23)c1.Cl.Cl | Active | 4.87 | 4.3 µM | Active | 17.5 µM | 2.02 µM | 13.37% | 22.43% | 4.069 | Active | 3.59 µM | 8.663 | 64.19% | –
7 | CCOc1ccc2c(c1)sc1nc(-c3ccccc3)c(CN3CCCC3)n12 | Active | – | 4.3 µM | Active | 18.8 µM | 3.76 µM | 12.64% | 27.23% | – | Active | 3.76 µM | 5 | 60.12% | –
8 | CCOc1ccc2c(c1)sc1nc(-c3ccccc3)c(CN3CCOCC3)n12 | Active | 5 | 5.89 µM | Active | 21 µM | 3.52 µM | 5.99% | 20.46% | 3.57 | Active | 4.2 µM | 5.97 | 73.54% | –
